# Rad51 HR inh = Rad51 (human) homologous recombination inhibition | Q06609 | hRad51 DNA strand exchange, fluorescence dequenching | 0.085% of 200,000 active | inhibition, % at 10 µM | AID 1385;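 active = inhibition above 40% at the single screening dose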;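 also: 0% = DMSO control wells and 100% = blanks with heterologous ssDNA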
#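 Assay system: Human Rad51 nucleoprotein filaments preassembled on unlabelled ssDNA | Reagent: Donor/quencher-labelled 47-bp dsDNA substrate | Doses: One concentration, 10 µM final | Times: 37 °C 15-min filament assembly, 30-min compound preincubation, 15-min exchange | Technique: Fluorescein emission 520 nm, excitation 485 nm | Benchmarks: Plate control and blank wells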
# PKD1 inh = blocks activity of human protein kinase D1; 0.056% of 200,000 active; Q15139; inhibition, % (concentration not given with the values); PKD1 kinase fluorescence polarization assay
# Wee1 stabilizer = blocks degradation of human Wee1 kinase; reporter increase, % at 5 µM; HeLa Luc-Wee1K328M stability, luciferase luminescence; 100% = proteasome inhibitor MG132 effect; P30291; 1.2% of 220,000 active;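 active = activation above the mean of all tested compounds plus 3 SD, set per screening run, cut at about 8.8% in these data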;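 also: cells exposed to compound for 20 h before luminescence read; 0% = DMSO alone and 100% = MG132 at 30 µM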
# Target sequence (P30291 whole entry K328M): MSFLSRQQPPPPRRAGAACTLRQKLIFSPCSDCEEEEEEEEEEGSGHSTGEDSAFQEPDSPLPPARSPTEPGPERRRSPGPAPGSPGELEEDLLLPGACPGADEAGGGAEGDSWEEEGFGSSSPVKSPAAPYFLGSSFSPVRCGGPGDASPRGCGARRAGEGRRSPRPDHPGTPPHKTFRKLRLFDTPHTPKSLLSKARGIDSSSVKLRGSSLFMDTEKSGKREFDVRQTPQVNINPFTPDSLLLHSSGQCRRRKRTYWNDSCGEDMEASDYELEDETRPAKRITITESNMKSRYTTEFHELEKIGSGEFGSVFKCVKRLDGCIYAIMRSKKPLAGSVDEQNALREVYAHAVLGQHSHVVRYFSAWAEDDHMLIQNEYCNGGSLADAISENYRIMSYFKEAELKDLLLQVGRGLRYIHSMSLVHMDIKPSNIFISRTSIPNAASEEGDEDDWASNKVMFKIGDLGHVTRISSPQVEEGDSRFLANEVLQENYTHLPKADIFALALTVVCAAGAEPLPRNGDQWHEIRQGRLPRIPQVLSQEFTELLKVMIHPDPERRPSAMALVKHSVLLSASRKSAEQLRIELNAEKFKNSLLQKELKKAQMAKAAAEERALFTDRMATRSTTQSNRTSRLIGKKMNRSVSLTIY
# Lmaj promast = reduces viability of Leishmania major promastigotes; 9% of 200,000 active; resazurin fluorescence viability; inhibition, % at 10 µM;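 also: promastigotes grown with compound for 44 hours at 28 °C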
# CHOP inhibitor = blocks CHOP induction under ER stress; CHO-K1 CHOP-promoter luciferase, tunicamycin-induced, 15-18 h; inhibition, % at 10 µM; 3.8% of 220,000 active;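 active = compounds that reduced the stress-induced luciferase reporter signal by more than about 70% of percent inhibition, limit read from the data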;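 also: 0% = tunicamycin plus vehicle and 100% = wells without tunicamycin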
# Arbovirus inh = arbovirus infection inhibition. arbovirus infection cell-based antiviral screen. inhibition, % at 10 µM. 0.37% of 200,000 active. AID 1251; in the data active = inhibition above about 30%
# * = called active by the depositor; . = not tested or not shown. In the library only some 12% were active in any assay of this set; here they are far more common. Rule as the data show it, unless noted: active = inhibition above about 50%; inactive = the rest.
SMILES,Rad51 HR inh,PKD1 inh,Wee1 stabilizer,Lmaj promast,CHOP inhibitor,Arbovirus inh
O=Cc1ccc(Sc2ncccn2)o1,1,-6,3,-6,6,10
COc1cc(C(=O)NCc2ccc(-c3nc4ccccc4s3)cc2)cc(OC)c1OC,8,8,-1,8,54,-14
CCOC(=O)c1oc2ccc(S(=O)(=O)Nc3ccc4c(c3)n(C)c(=O)n4C)cc2c1C,0,-8,1,44,.,-20
COc1ccc(-c2noc(C(=O)NCc3ccc(F)cc3)n2)cc1OC,-5,-9,4,9,4,-25
CCOC(=O)C1=C(C)N2C(=C(C#N)[C@@H]1c1ccc(C(=O)OC)cc1)SC[C@@]2(O)C(C)(C)C,-1,-11,7,3,38,-22
COc1c(S(=O)(=O)NCCN2CCOCC2)ccc(Cl)c1Cl,-64,0,-1,67*,11,16
COCCCNCCCCOc1c(Cl)cc(C)cc1Br,-4,-16,0,100*,6,-11
Cc1ccc(C(=O)O)cc1-c1ccc(/C=C2/NC(=O)N(c3ccccc3)C2=O)o1,-9,1,-2,-1,-27,40*
Cc1cc(C(=O)Nn2c(-c3ccc(Br)cc3)nc3ccccc3c2=O)ccc1[N+](=O)[O-],-4,-1,3,5,91*,-2
CNC(=O)CNC(=O)Nc1ccc(Cl)c(Cl)c1,-9,-12,1,-3,7,1
COc1ccccc1OCC(=O)N/N=C/C=C/c1ccc([N+](=O)[O-])o1,0,-11,0,100*,7,-36
COCC(=O)Nc1nnc(-c2ccc(C(C)(C)C)cc2)s1,5,-2,-1,6,16,3
FC(F)(F)c1cnc(NNC(=S)Nc2ccc(Cl)cc2)c(Cl)c1,0,6,-2,-8,99*,-36
O=C(c1ccco1)N1CCCN(Cc2nc(-c3cccs3)no2)CC1,7,-3,-2,86*,9,0
O=C(Nc1nnc(SCc2ccc(F)cc2)s1)c1ccc2c(c1)C(=O)N(c1ccccc1Cl)C2=O,.,3,5,-12,16,44*
Fc1ccc(COc2ccc(Br)cc2CNCC2CCCO2)cc1 (configuration not stated),-2,-4,4,82*,21,13
CCOc1ccc(/C=C2\SC(=S)N(CCC(=O)O)C2=O)cc1,.,.,-5,.,84*,.
CCn1ccnc1CN(C)Cc1cn(-c2ccccc2)nc1-c1ccc(OC)cc1F,7,1,-2,37,6,1
O=C(O[C@@H]1OC2COC(=O)c3cc(O)c(O)c(O)c3-c3c(cc(O)c(O)c3O)C(=O)O[C@@H]([C@H]1O)[C@@H]2O)c1cc(O)c(O)c(O)c1,5,5,9.7*,-6,-10,-14
CCC(C)c1ccccc1OCCOCCN1CCCC1 (configuration not stated),0,-4,-3,98*,36,-16
Cc1ccc(-c2cc(C(F)(F)F)n3nc(C(=O)NCCCn4ccnc4)cc3n2)cc1C,-2,-16,-2,100*,-165,-6
CCn1ccnc1CN(C)Cc1cn(-c2cc(C)ccc2C)nc1-c1ccccc1,.,4,2,93*,14,-13
O=C(NCc1ccco1)c1ccc(S(=O)(=O)N2CCCc3ccccc32)cc1,1,-10,-4,64*,-13,-8
CCSc1ccc(-c2cccc([N+](=O)[O-])c2)nn1,6,-8,0,2,6,1
Cc1cc(C)c2nc3nc(C)c(C)cc3c(N)c2c1,.,1,1,100*,30,-39
SMILES,Rad51 HR inh,PKD1 inh,Wee1 stabilizer,Lmaj promast,CHOP inhibitor,Arbovirus inh
CC(C)(C)n1nnnc1C(c1ccccn1)N(Cc1ccccc1)Cc1ccc(Cl)cc1 (configuration not stated),-2,-3,2,53*,56,-28
Cc1ccc(/C=C2\SC(=S)N(CCCC(=O)NNC(=O)c3ccccc3O)C2=O)cc1,-18,.,-2,.,98*,.
CC(C)c1ccc(-c2c(C#N)c(N)nc(SCC(=O)N3CCCCC3)c2C#N)cc1,5,-3,-3,-4,9,-4
CC(C)n1c(NCCc2ccccc2)nc2c1c(=O)n(C)c(=O)n2C,1,-10,-1,0,75*,30*
CN1CCN(c2nc3ccccc3nc2C(C#N)C(=O)OC2CCCCC2)CC1 (configuration not stated),-2,8,-2,90*,72*,-12
COc1ccc(/C=C/C(=O)N(C)c2ccccc2C(=O)O)cc1,-14,-2,0,6,-3,-3
O=C(CN1CCCCC1)N/N=C/c1cc2ccccc2nc1Cl,6,-2,0,0,18,8
CS(=O)(=O)N(CC(=O)NC1CC2CCC1C2)c1ccc(Oc2ccccc2)cc1 (configuration not stated),-3,-2,-2,36,42,-3
COc1ccc(-c2nnc(SCc3ccc(C(=O)O)cc3)n2N)cc1,3,.,2,.,1,.
O=C(Nc1nnc(-c2ccco2)s1)c1ccccc1,-1,-15,-2,-11,-12,8
COc1ccc(N=C(C)C2=C(O)c3ccccc3C2=O)cc1,3,-10,-1,56*,14,3
Cc1cc(F)ccc1NCC(=O)Nc1ccccc1Br,10,-10,2,-3,-31,-1
CCc1ccccc1S(=O)(=O)Cc1ccc(C(=O)NC(C)C)o1,-8,4,1,-4,.,4
Cc1cccc(Nc2nc(N)c([N+](=O)[O-])c(N3CCCC(C)C3)n2)c1 (configuration not stated),2,33,-1,20,103*,-38
CSc1nc2nccc(-c3ccc(Cl)cc3)n2n1,3,1,-2,1,63,-2
COc1ccc(Nc2c3c(nc4c(-c5ccccc5)c(C)nn24)CCC3)cc1,-5,-5,1,29,19,5
C=CCn1c(=O)c2ccc(C(=O)NCc3ccccc3)cc2n(Cc2ccc(C)cc2)c1=O,.,-9,-1,8,79*,2
CSc1ccccc1NC(=O)CSc1nnnn1-c1ccccc1SC,0,-4,2,67*,27,0
CCOC(=O)c1ccc(Oc2nc(OC)nc(N(C)C)n2)cc1,1,-10,-2,-6,15,-2
